Source: ChEMBL document CHEMBL1146655, “Novel thrombin inhibitors incorporating weakly basic heterobicyclic P1-arginine mimetics: optimization via modification of P1 and P3 moieties” (Bioorg Med Chem Lett, 2004)

Legend:
[1] = Selectivity for inhibition of thrombin over trypsin.
How it was run: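 Ratio Ki(trypsin)/Ki(thrombin). Both Ki values came from chromogenic-substrate amidolytic assays, each derived by Cheng–Prusoff from IC50 or from velocity equations with and without inhibitor using the relevant Km.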

[2] = Concentration required to double the thrombin time in human plasma; format: functional
Prothrombin = Prothrombin (Homo sapiens, UniProt P00734); test: In vitro inhibition of human thrombin.
Coagulation factor X = Coagulation factor X (Homo sapiens, UniProt P00742); test: In vitro inhibition of Coagulation factor Xa.
How it was run: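 Amidolytic assay with a chromogenic substrate for factor Xa. Ki was derived by the Cheng–Prusoff relation from IC50 values, or from velocity equations with and without inhibitor using the substrate Km.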

[3] = Concentration required to double the prothrombin time in human plasma; format: functional
[4] = Concentration required to double the activated partial thromboplastin time in human plasma; format: functional
Serine protease 1 = target: T1, Serine protease 1 (Bos taurus, UniProt P00760); test: In vitro inhibition of bovine trypsin.
T1 sequence (P00760 whole entry): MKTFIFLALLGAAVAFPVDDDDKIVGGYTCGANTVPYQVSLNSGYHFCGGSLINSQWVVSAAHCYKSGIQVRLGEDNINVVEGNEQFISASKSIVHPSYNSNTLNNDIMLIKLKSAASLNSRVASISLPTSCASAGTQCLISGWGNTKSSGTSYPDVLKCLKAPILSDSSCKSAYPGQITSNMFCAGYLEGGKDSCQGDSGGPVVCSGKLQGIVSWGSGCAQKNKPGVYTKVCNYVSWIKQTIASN
How it was run: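 Amidolytic assay of thrombin, trypsin and factor Xa activity with chromogenic substrates. Ki was derived by the Cheng–Prusoff relation from IC50, or from reaction velocity equations with and without inhibitor using the substrate Km. Thrombin-over-trypsin selectivity was taken as the ratio Ki(trypsin)/Ki(thrombin).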

[5] = Dissociation constant was evaluated; format: physicochemical

Chain of Coagulation factor X (P00742 41-179 limits assumed): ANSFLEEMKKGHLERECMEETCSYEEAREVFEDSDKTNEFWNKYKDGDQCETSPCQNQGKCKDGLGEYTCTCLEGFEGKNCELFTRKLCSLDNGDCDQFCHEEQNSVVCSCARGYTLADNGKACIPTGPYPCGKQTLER
Chain of Coagulation factor X (P00742 235-488 limits assumed): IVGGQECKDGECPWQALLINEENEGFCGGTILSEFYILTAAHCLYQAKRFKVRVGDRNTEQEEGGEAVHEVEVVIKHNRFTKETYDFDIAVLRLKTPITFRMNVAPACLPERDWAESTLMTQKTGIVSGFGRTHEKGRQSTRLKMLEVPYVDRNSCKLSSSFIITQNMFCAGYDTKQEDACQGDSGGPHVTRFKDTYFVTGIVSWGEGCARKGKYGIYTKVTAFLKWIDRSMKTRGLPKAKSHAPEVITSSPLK

| Structure (SMILES) | Selectivity [1] | Ki (Prothrombin) | Ki (Coagulation factor X) | Ki (Serine protease 1) | pKa [5] | TT [2] | PT [3] | 2x APTT [4] |
| --- | --- | --- | --- | --- | --- | --- | --- | --- |
| Cc1ccc(NS(=O)(=O)Cc2ccc(F)cc2)c(=O)n1CC(=O)NC1CCc2c(sc(=N)n2N)C1 (stereo not given) | 201 | 0.022 µM | 131 µM | 8.06 µM | 3.17 | – | – | 22.6 µM |
| Cc1ccc(NS(=O)(=O)Cc2ccc(F)cc2)c(=O)n1CC(=O)NCC1CCc2n[nH]cc2C1 (stereo not given) | 1720 | 0.149 µM | 314 µM | 258 µM | 4 | 3.9 µM | 34 µM | 15.8 µM |
| CCCS(=O)(=O)Nc1ccc(C)n(CC(=O)NCC2CCc3nc(N)sc3C2)c1=O (stereo not given) | – | 3.8 µM | – | – | 6.5 | – | – | – |
| Cc1ccc(CS(=O)(=O)Nc2ccc(C)n(CC(=O)NC3CCc4nc(N)sc4C3)c2=O)cc1 (stereo not given) | 2460 | 0.1 µM | 80 µM | 246 µM | 6.1 | 12 µM | 56 µM | 31.3 µM |
| Cc1ccc(CS(=O)(=O)Nc2ccc(C)n(CC(=O)NCC3CCc4n[nH]cc4C3)c2=O)cc1 (stereo not given) | > 2900 | 0.102 µM | 228 µM | > 300 µM | 4 | 3.4 µM | 26.8 µM | 18.8 µM |
| Cc1ccc(NS(=O)(=O)Cc2ccc(F)cc2)c(=O)n1CC(=O)N[C@@H]1CCc2nc(N)sc2C1 | > 9090 | 0.077 µM | > 500 µM | > 700 µM | 6.1 | – | – | 20.1 µM |
| Cc1ccc(NS(=O)(=O)Cc2ccccc2)c(=O)n1CC(=O)N[C@H]1CCc2nc(N)sc2C1 | 253 | 1.16 µM | 371 µM | – | 6.1 | – | – | – |
| Cc1ccc(NS(=O)(=O)Cc2cccc(C(F)(F)F)c2)c(=O)n1CC(=O)NC1CCc2nc(N)sc2C1 (stereo not given) | > 300 | – | 81 µM | > 200 µM | 6.1 | 125 µM | 435 µM | 428 µM |
| Cc1ccc(NS(=O)(=O)Cc2cccc(C(F)(F)F)c2)c(=O)n1CC(=O)NCC1CCc2n[nH]cc2C1 (stereo not given) | 757 | 0.562 µM | 252 µM | 425 µM | 4 | 36.6 µM | 293 µM | 447 µM |
| Cc1ccc(NS(=O)(=O)Cc2ccc(F)cc2Cl)c(=O)n1CC(=O)NCC1CCc2n[nH]cc2C1 (stereo not given) | > 1910 | 0.157 µM | 75 µM | > 300 µM | 4 | 10.8 µM | 120 µM | 50 µM |

More lines, main results first:

| Selectivity [1] | Ki (Prothrombin) | Ki (Coagulation factor X) | Ki (Serine protease 1) | pKa [5] | Structure (SMILES) | TT [2] | PT [3] | 2x APTT [4] |
| --- | --- | --- | --- | --- | --- | --- | --- | --- |
| 2170 | 0.12 µM | 92 µM | – | – | Cc1ccc(NS(=O)(=O)Cc2ccccc2)c(=O)n1CC(=O)NC1CCc2nc(N)sc2C1 (stereo not given) | 6.6 µM | 41.4 µM | 36.5 µM |
| – | 0.157 µM | 69 µM | 1920 µM | 6.1 | Cc1ccc(NS(=O)(=O)Cc2ccc(F)cc2Cl)c(=O)n1CC(=O)NC1CCc2nc(N)sc2C1 (stereo not given) | 93.8 µM | – | 94 µM |
| 38 | 1.34 µM | 179 µM | – | 6.1 | CCCCS(=O)(=O)Nc1ccc(C)n(CC(=O)NC2CCc3nc(N)sc3C2)c1=O (stereo not given) | – | – | – |
| 3700 | 0.071 µM | 225 µM | 263 µM | 6.1 | Cc1ccc(NS(=O)(=O)Cc2ccccc2)c(=O)n1CC(=O)N[C@@H]1CCc2nc(N)sc2C1 | – | – | 9.52 µM |
| > 2940 | – | – | > 500 µM | – | Cc1ccc(NS(=O)(=O)Cc2ccccc2)c(=O)n1CC(=O)NCC1CCc2n[nH]cc2C1 (stereo not given) | 5.2 µM | 30.6 µM | 20.5 µM |
| > 123 | – | 176 µM | > 700 µM | 6.1 | Cc1ccc(NS(=O)(=O)Cc2ccc(F)cc2)c(=O)n1CC(=O)N[C@H]1CCc2nc(N)sc2C1 | – | – | – |
| 28 | 2.3 µM | 200 µM | 64.3 µM | 6.1 | CCCS(=O)(=O)Nc1ccc(C)n(CC(=O)NC2CCc3nc(N)sc3C2)c1=O (stereo not given) | – | – | – |
| 65 | 0.042 µM | > 200 µM | 2.71 µM | 3.17 | Cc1ccc(NS(=O)(=O)Cc2ccccc2)c(=O)n1CC(=O)NC1CCc2c(sc(=N)n2N)C1 (stereo not given) | – | – | 2.4 µM |
| > 8000 | 0.1 µM | > 300 µM | > 800 µM | 6.1 | Cc1ccc(NS(=O)(=O)Cc2ccc(F)cc2)c(=O)n1CC(=O)NC1CCc2nc(N)sc2C1 (stereo not given) | 5.1 µM | 57.7 µM | 28.7 µM |
